Assay results: ChEMBL document CHEMBL4138161, “Discovery of simplified sampangine derivatives as novel fungal biofilm inhibitors” (Eur J Med Chem, 2018)
Values after ≈ are worked out from the molar mass of the structure shown.

system: Candida albicans; experiment: Antifungal activity against Candida albicans SC5314 after 24 hrs by spectrophotometric analysis; type: functional; conditions: SC5314, 24 h
Method in brief: (§1)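 Broth microdilution in RPMI 1640, inoculum 5×10^3 CFU/mL, compounds from 6.4 mg/mL DMSO stocks, 35 ℃ for 24 h. Growth read as OD600; MIC80 taken as lowest concentration giving 80% growth inhibition. Triplicate.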

Compound	MIC80
CC(C)(C)OC(=O)/C=C\c1ccnc2c1C(=O)c1sc([N+](=O)[O-])cc1C2=O	32 µg/mL (≈ 82.8 µM)
Cc1ccnc2c1[C@H](O)c1sc([N+](=O)[O-])cc1[C@H]2O (relative stereo)	> 64 µg/mL
O=C1c2cc([N+](=O)[O-])sc2C(=O)c2cccnc21	0.5 µg/mL (≈ 1.92 µM)
CCC(C)n1ncn(-c2ccc(N3CCN(c4ccc(OCC5COC(Cn6cncn6)(c6ccc(Cl)cc6Cl)O5)cc4)CC3)cc2)c1=O (stereo not given) [ITRACONAZOLE]	8 µg/mL (≈ 11.3 µM)
CCCc1cnc2c(c1)C(=O)c1sc([N+](=O)[O-])cc1C2=O	2 µg/mL (≈ 6.62 µM)
Cc1ccnc2c1C(=O)c1occc1C2=O	> 64 µg/mL
Cc1ccnc2c1C(=O)c1scc(N)c1C2=O	32 µg/mL (≈ 131 µM)
CC(C)(C)OC(=O)/C=C/c1ccnc2c1C(=O)c1sc([N+](=O)[O-])cc1C2=O	16 µg/mL (≈ 41.4 µM)
CC(C)c1cnc2c(c1)C(=O)c1sc([N+](=O)[O-])cc1C2=O	2 µg/mL (≈ 6.62 µM)
CCCCc1cnc2c(c1)C(=O)c1sc([N+](=O)[O-])cc1C2=O	2 µg/mL (≈ 6.32 µM)
Cc1ccnc2c1C(=O)c1cn(C)cc1C2=O	> 64 µg/mL
Cc1ccc(C(C)c2ccnc3c2C(=O)c2sc([N+](=O)[O-])cc2C3=O)o1 (stereo not given)	> 64 µg/mL
Cc1ccnc2c1C(=O)c1sc([N+](=O)[O-])cc1C2=O	0.25 µg/mL (≈ 0.912 µM)
Cc1ccnc2c1C(=O)c1sc(N)cc1C2=O	> 64 µg/mL
O=C1c2cc([N+](=O)[O-])sc2C(=O)c2c(-c3ccco3)ccnc21	4 µg/mL (≈ 12.3 µM)

system: Candida parapsilosis; experiment: Antifungal activity against Candida parapsilosis 22019 after 24 hrs by spectrophotometric analysis; type: functional; conditions: Lodderomyces parapsilosis, 22019, 24 h; method in brief: as §1

Compound	MIC80
CC(C)(C)OC(=O)/C=C\c1ccnc2c1C(=O)c1sc([N+](=O)[O-])cc1C2=O	> 64 µg/mL
Cc1ccnc2c1[C@H](O)c1sc([N+](=O)[O-])cc1[C@H]2O (relative stereo)	> 64 µg/mL
O=C1c2cc([N+](=O)[O-])sc2C(=O)c2cccnc21	2 µg/mL (≈ 7.69 µM)
CCC(C)n1ncn(-c2ccc(N3CCN(c4ccc(OCC5COC(Cn6cncn6)(c6ccc(Cl)cc6Cl)O5)cc4)CC3)cc2)c1=O (stereo not given) [ITRACONAZOLE]	8 µg/mL (≈ 11.3 µM)
CCCc1cnc2c(c1)C(=O)c1sc([N+](=O)[O-])cc1C2=O	4 µg/mL (≈ 13.2 µM)
Cc1ccnc2c1C(=O)c1occc1C2=O	> 64 µg/mL
Cc1ccnc2c1C(=O)c1scc(N)c1C2=O	> 64 µg/mL
CC(C)(C)OC(=O)/C=C/c1ccnc2c1C(=O)c1sc([N+](=O)[O-])cc1C2=O	32 µg/mL (≈ 82.8 µM)
CC(C)c1cnc2c(c1)C(=O)c1sc([N+](=O)[O-])cc1C2=O	4 µg/mL (≈ 13.2 µM)
CCCCc1cnc2c(c1)C(=O)c1sc([N+](=O)[O-])cc1C2=O	4 µg/mL (≈ 12.6 µM)
Cc1ccnc2c1C(=O)c1cn(C)cc1C2=O	> 64 µg/mL
Cc1ccc(C(C)c2ccnc3c2C(=O)c2sc([N+](=O)[O-])cc2C3=O)o1 (stereo not given)	> 64 µg/mL
Cc1ccnc2c1C(=O)c1sc([N+](=O)[O-])cc1C2=O	1 µg/mL (≈ 3.65 µM)
Cc1ccnc2c1C(=O)c1sc(N)cc1C2=O	> 64 µg/mL
O=C1c2cc([N+](=O)[O-])sc2C(=O)c2c(-c3ccco3)ccnc21	4 µg/mL (≈ 12.3 µM)

system: Nakaseomyces glabratus; experiment: Antifungal activity against Candida glabrata 537 after 24 hrs by spectrophotometric analysis; type: functional; conditions: Nakaseomyces glabratus, 537, 24 h; method in brief: as §1

Compound	MIC80
CC(C)(C)OC(=O)/C=C\c1ccnc2c1C(=O)c1sc([N+](=O)[O-])cc1C2=O	> 64 µg/mL
Cc1ccnc2c1[C@H](O)c1sc([N+](=O)[O-])cc1[C@H]2O (relative stereo)	> 64 µg/mL
O=C1c2cc([N+](=O)[O-])sc2C(=O)c2cccnc21	1 µg/mL (≈ 3.84 µM)
CCC(C)n1ncn(-c2ccc(N3CCN(c4ccc(OCC5COC(Cn6cncn6)(c6ccc(Cl)cc6Cl)O5)cc4)CC3)cc2)c1=O (stereo not given) [ITRACONAZOLE]	1 µg/mL (≈ 1.42 µM)
CCCc1cnc2c(c1)C(=O)c1sc([N+](=O)[O-])cc1C2=O	4 µg/mL (≈ 13.2 µM)
Cc1ccnc2c1C(=O)c1occc1C2=O	> 64 µg/mL
Cc1ccnc2c1C(=O)c1scc(N)c1C2=O	> 64 µg/mL
CC(C)(C)OC(=O)/C=C/c1ccnc2c1C(=O)c1sc([N+](=O)[O-])cc1C2=O	> 64 µg/mL
CC(C)c1cnc2c(c1)C(=O)c1sc([N+](=O)[O-])cc1C2=O	4 µg/mL (≈ 13.2 µM)
CCCCc1cnc2c(c1)C(=O)c1sc([N+](=O)[O-])cc1C2=O	4 µg/mL (≈ 12.6 µM)
Cc1ccnc2c1C(=O)c1cn(C)cc1C2=O	> 64 µg/mL
Cc1ccc(C(C)c2ccnc3c2C(=O)c2sc([N+](=O)[O-])cc2C3=O)o1 (stereo not given)	> 64 µg/mL
Cc1ccnc2c1C(=O)c1sc([N+](=O)[O-])cc1C2=O	1 µg/mL (≈ 3.65 µM)
Cc1ccnc2c1C(=O)c1sc(N)cc1C2=O	> 64 µg/mL
O=C1c2cc([N+](=O)[O-])sc2C(=O)c2c(-c3ccco3)ccnc21	4 µg/mL (≈ 12.3 µM)

system: Cryptococcus neoformans; experiment: Antifungal activity against Cryptococcus neoformans 32609 after 24 hrs by spectrophotometric analysis; type: functional; conditions: Cryptococcus neoformans, 32609, 24 h; method in brief: as §1

Compound	MIC80
CC(C)(C)OC(=O)/C=C\c1ccnc2c1C(=O)c1sc([N+](=O)[O-])cc1C2=O	4 µg/mL (≈ 10.4 µM)
Cc1ccnc2c1[C@H](O)c1sc([N+](=O)[O-])cc1[C@H]2O (relative stereo)	> 64 µg/mL
O=C1c2cc([N+](=O)[O-])sc2C(=O)c2cccnc21	0.5 µg/mL (≈ 1.92 µM)
CCC(C)n1ncn(-c2ccc(N3CCN(c4ccc(OCC5COC(Cn6cncn6)(c6ccc(Cl)cc6Cl)O5)cc4)CC3)cc2)c1=O (stereo not given) [ITRACONAZOLE]	4 µg/mL (≈ 5.67 µM)
CCCc1cnc2c(c1)C(=O)c1sc([N+](=O)[O-])cc1C2=O	0.5 µg/mL (≈ 1.65 µM)
Cc1ccnc2c1C(=O)c1occc1C2=O	64 µg/mL (≈ 300 µM)
Cc1ccnc2c1C(=O)c1scc(N)c1C2=O	> 64 µg/mL
CC(C)(C)OC(=O)/C=C/c1ccnc2c1C(=O)c1sc([N+](=O)[O-])cc1C2=O	4 µg/mL (≈ 10.4 µM)
CC(C)c1cnc2c(c1)C(=O)c1sc([N+](=O)[O-])cc1C2=O	0.5 µg/mL (≈ 1.65 µM)
CCCCc1cnc2c(c1)C(=O)c1sc([N+](=O)[O-])cc1C2=O	0.5 µg/mL (≈ 1.58 µM)
Cc1ccnc2c1C(=O)c1cn(C)cc1C2=O	> 64 µg/mL
Cc1ccc(C(C)c2ccnc3c2C(=O)c2sc([N+](=O)[O-])cc2C3=O)o1 (stereo not given)	0.25 µg/mL (≈ 0.679 µM)
Cc1ccnc2c1C(=O)c1sc([N+](=O)[O-])cc1C2=O	0.5 µg/mL (≈ 1.82 µM)
Cc1ccnc2c1C(=O)c1sc(N)cc1C2=O	> 64 µg/mL
O=C1c2cc([N+](=O)[O-])sc2C(=O)c2c(-c3ccco3)ccnc21	2 µg/mL (≈ 6.13 µM)

system: Aspergillus fumigatus; experiment: Antifungal activity against Aspergillus fumigatus 07544 after 24 hrs by spectrophotometric analysis; type: functional; conditions: Aspergillus fumigatus, 07544, 24 h; method in brief: as §1

Compound	MIC80
CC(C)(C)OC(=O)/C=C\c1ccnc2c1C(=O)c1sc([N+](=O)[O-])cc1C2=O	> 64 µg/mL
Cc1ccnc2c1[C@H](O)c1sc([N+](=O)[O-])cc1[C@H]2O (relative stereo)	> 64 µg/mL
O=C1c2cc([N+](=O)[O-])sc2C(=O)c2cccnc21	1 µg/mL (≈ 3.84 µM)
CCC(C)n1ncn(-c2ccc(N3CCN(c4ccc(OCC5COC(Cn6cncn6)(c6ccc(Cl)cc6Cl)O5)cc4)CC3)cc2)c1=O (stereo not given) [ITRACONAZOLE]	8 µg/mL (≈ 11.3 µM)
CCCc1cnc2c(c1)C(=O)c1sc([N+](=O)[O-])cc1C2=O	4 µg/mL (≈ 13.2 µM)
Cc1ccnc2c1C(=O)c1occc1C2=O	> 64 µg/mL
Cc1ccnc2c1C(=O)c1scc(N)c1C2=O	> 64 µg/mL
CC(C)(C)OC(=O)/C=C/c1ccnc2c1C(=O)c1sc([N+](=O)[O-])cc1C2=O	32 µg/mL (≈ 82.8 µM)
CC(C)c1cnc2c(c1)C(=O)c1sc([N+](=O)[O-])cc1C2=O	4 µg/mL (≈ 13.2 µM)
CCCCc1cnc2c(c1)C(=O)c1sc([N+](=O)[O-])cc1C2=O	4 µg/mL (≈ 12.6 µM)
Cc1ccnc2c1C(=O)c1cn(C)cc1C2=O	> 64 µg/mL
Cc1ccc(C(C)c2ccnc3c2C(=O)c2sc([N+](=O)[O-])cc2C3=O)o1 (stereo not given)	32 µg/mL (≈ 86.9 µM)
Cc1ccnc2c1C(=O)c1sc([N+](=O)[O-])cc1C2=O	2 µg/mL (≈ 7.29 µM)
Cc1ccnc2c1C(=O)c1sc(N)cc1C2=O	> 64 µg/mL
O=C1c2cc([N+](=O)[O-])sc2C(=O)c2c(-c3ccco3)ccnc21	16 µg/mL (≈ 49 µM)

system: Trichophyton rubrum; experiment: Antifungal activity against Trichophyton rubrum Cmccftla after 24 hrs by spectrophotometric analysis; type: functional; conditions: not given; method in brief: as §1

Compound	MIC80
CC(C)(C)OC(=O)/C=C\c1ccnc2c1C(=O)c1sc([N+](=O)[O-])cc1C2=O	4 µg/mL (≈ 10.4 µM)
Cc1ccnc2c1[C@H](O)c1sc([N+](=O)[O-])cc1[C@H]2O (relative stereo)	> 64 µg/mL
O=C1c2cc([N+](=O)[O-])sc2C(=O)c2cccnc21	0.5 µg/mL (≈ 1.92 µM)
CCC(C)n1ncn(-c2ccc(N3CCN(c4ccc(OCC5COC(Cn6cncn6)(c6ccc(Cl)cc6Cl)O5)cc4)CC3)cc2)c1=O (stereo not given) [ITRACONAZOLE]	4 µg/mL (≈ 5.67 µM)
CCCc1cnc2c(c1)C(=O)c1sc([N+](=O)[O-])cc1C2=O	1 µg/mL (≈ 3.31 µM)
Cc1ccnc2c1C(=O)c1occc1C2=O	> 64 µg/mL
Cc1ccnc2c1C(=O)c1scc(N)c1C2=O	> 64 µg/mL
CC(C)(C)OC(=O)/C=C/c1ccnc2c1C(=O)c1sc([N+](=O)[O-])cc1C2=O	8 µg/mL (≈ 20.7 µM)
CC(C)c1cnc2c(c1)C(=O)c1sc([N+](=O)[O-])cc1C2=O	1 µg/mL (≈ 3.31 µM)
CCCCc1cnc2c(c1)C(=O)c1sc([N+](=O)[O-])cc1C2=O	1 µg/mL (≈ 3.16 µM)
Cc1ccnc2c1C(=O)c1cn(C)cc1C2=O	64 µg/mL (≈ 283 µM)
Cc1ccc(C(C)c2ccnc3c2C(=O)c2sc([N+](=O)[O-])cc2C3=O)o1 (stereo not given)	1 µg/mL (≈ 2.71 µM)
Cc1ccnc2c1C(=O)c1sc([N+](=O)[O-])cc1C2=O	0.5 µg/mL (≈ 1.82 µM)
Cc1ccnc2c1C(=O)c1sc(N)cc1C2=O	8 µg/mL (≈ 32.7 µM)
O=C1c2cc([N+](=O)[O-])sc2C(=O)c2c(-c3ccco3)ccnc21	16 µg/mL (≈ 49 µM)

system: Nannizzia gypsea; experiment: Antifungal activity against Microsporum gypseum Cmccfmza after 24 hrs by spectrophotometric analysis; type: functional; conditions: not given; method in brief: as §1

Compound	MIC80
CC(C)(C)OC(=O)/C=C\c1ccnc2c1C(=O)c1sc([N+](=O)[O-])cc1C2=O	4 µg/mL (≈ 10.4 µM)
Cc1ccnc2c1[C@H](O)c1sc([N+](=O)[O-])cc1[C@H]2O (relative stereo)	> 64 µg/mL
O=C1c2cc([N+](=O)[O-])sc2C(=O)c2cccnc21	0.5 µg/mL (≈ 1.92 µM)
CCC(C)n1ncn(-c2ccc(N3CCN(c4ccc(OCC5COC(Cn6cncn6)(c6ccc(Cl)cc6Cl)O5)cc4)CC3)cc2)c1=O (stereo not given) [ITRACONAZOLE]	4 µg/mL (≈ 5.67 µM)
CCCc1cnc2c(c1)C(=O)c1sc([N+](=O)[O-])cc1C2=O	1 µg/mL (≈ 3.31 µM)
Cc1ccnc2c1C(=O)c1occc1C2=O	> 64 µg/mL
Cc1ccnc2c1C(=O)c1scc(N)c1C2=O	> 64 µg/mL
CC(C)(C)OC(=O)/C=C/c1ccnc2c1C(=O)c1sc([N+](=O)[O-])cc1C2=O	4 µg/mL (≈ 10.4 µM)
CC(C)c1cnc2c(c1)C(=O)c1sc([N+](=O)[O-])cc1C2=O	1 µg/mL (≈ 3.31 µM)
CCCCc1cnc2c(c1)C(=O)c1sc([N+](=O)[O-])cc1C2=O	1 µg/mL (≈ 3.16 µM)
Cc1ccnc2c1C(=O)c1cn(C)cc1C2=O	> 64 µg/mL
Cc1ccc(C(C)c2ccnc3c2C(=O)c2sc([N+](=O)[O-])cc2C3=O)o1 (stereo not given)	1 µg/mL (≈ 2.71 µM)
Cc1ccnc2c1C(=O)c1sc([N+](=O)[O-])cc1C2=O	2 µg/mL (≈ 7.29 µM)
Cc1ccnc2c1C(=O)c1sc(N)cc1C2=O	> 64 µg/mL
O=C1c2cc([N+](=O)[O-])sc2C(=O)c2c(-c3ccco3)ccnc21	8 µg/mL (≈ 24.5 µM)
